{"source": "paper PMC6075869", "about": "(Journal of medicinal chemistry, 2017)", "key": {"M5 [1]": {"system": "M5", "test": "Functional assay, antagonist activity on M5", "format": "cell-based"}, "muscarinic M3 receptor [2]": {"system": "muscarinic M3 receptor", "test": "Radioligand binding assay"}, "muscarinic receptor M4": {"system": "muscarinic receptor M4", "test": "Radioligand binding assay", "details": "no significant affinity up to 10 μM"}, "muscarinic receptor M1": {"system": "muscarinic receptor M1", "test": "Radioligand binding assay", "details": "no significant affinity up to 10 μM"}, "muscarinic receptor M2": {"system": "muscarinic receptor M2", "test": "Radioligand binding assay", "details": "no significant affinity up to 10 μM"}, "muscarinic M3 receptor [3]": {"system": "muscarinic M3 receptor", "test": "Functional assay, agonist activity on M3", "format": "cell-based"}, "M5 [4]": {"system": "M5", "test": "Tango assay, agonist activity on M5", "format": "cell-based"}, "[5]": {"molecular_target": "muscarinic acetylcholine receptor (mAchR) M5 (Homo sapiens, UniProt P08912)", "sequence (P08912 whole entry)": "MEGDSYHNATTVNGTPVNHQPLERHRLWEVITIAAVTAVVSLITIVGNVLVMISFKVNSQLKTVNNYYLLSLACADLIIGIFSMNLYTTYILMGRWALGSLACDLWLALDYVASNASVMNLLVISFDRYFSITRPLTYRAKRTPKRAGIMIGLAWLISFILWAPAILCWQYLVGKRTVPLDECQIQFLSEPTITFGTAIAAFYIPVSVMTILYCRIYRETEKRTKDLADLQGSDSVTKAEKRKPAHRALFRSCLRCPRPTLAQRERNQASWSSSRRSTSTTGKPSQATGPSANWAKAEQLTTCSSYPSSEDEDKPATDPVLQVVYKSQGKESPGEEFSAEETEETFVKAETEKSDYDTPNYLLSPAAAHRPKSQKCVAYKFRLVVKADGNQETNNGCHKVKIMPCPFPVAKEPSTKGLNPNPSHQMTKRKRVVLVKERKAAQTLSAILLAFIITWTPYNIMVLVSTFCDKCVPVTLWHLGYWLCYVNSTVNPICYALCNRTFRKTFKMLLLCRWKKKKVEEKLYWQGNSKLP", "test": "Radioligand binding assay"}, "5-HT1A receptor": {"molecular_target": "5-HT1A receptor", "details": "agonist; cited from earlier work"}, "nAchR α3β4": {"molecular_target": "nAchR α3β4 (Rattus norvegicus, UniProt P04757+P12392)", "sequence (P04757 26-499)": "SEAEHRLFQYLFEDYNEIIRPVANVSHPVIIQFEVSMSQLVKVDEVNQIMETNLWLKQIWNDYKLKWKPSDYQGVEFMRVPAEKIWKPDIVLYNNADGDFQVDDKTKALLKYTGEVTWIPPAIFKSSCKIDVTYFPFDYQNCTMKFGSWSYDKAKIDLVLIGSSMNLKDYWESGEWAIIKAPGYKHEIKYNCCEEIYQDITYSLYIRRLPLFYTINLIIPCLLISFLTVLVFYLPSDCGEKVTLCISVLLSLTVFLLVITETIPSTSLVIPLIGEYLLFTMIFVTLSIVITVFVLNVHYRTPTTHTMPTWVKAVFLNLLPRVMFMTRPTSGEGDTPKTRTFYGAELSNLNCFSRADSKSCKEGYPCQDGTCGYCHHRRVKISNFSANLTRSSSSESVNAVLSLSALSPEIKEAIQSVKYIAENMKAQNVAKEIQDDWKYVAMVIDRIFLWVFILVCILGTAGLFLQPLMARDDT", "sequence (P12392 21-495)": "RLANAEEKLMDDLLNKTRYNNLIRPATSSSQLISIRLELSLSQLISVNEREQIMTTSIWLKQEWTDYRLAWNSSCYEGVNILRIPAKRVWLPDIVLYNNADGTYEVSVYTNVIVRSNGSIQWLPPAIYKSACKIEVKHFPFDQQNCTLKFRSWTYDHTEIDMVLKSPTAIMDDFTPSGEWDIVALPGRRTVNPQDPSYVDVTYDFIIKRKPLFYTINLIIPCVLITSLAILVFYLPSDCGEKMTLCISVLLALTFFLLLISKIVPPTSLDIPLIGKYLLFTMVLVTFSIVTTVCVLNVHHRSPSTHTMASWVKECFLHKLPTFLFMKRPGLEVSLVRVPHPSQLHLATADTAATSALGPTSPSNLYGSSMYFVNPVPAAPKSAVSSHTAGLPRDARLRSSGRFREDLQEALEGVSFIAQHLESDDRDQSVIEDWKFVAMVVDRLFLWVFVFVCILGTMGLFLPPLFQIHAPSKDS", "test": "Radioligand binding assay", "details": "for ligand efficiency (LE): calculated from Ki"}, "5-HT1B receptor": {"molecular_target": "5-HT1B receptor", "details": "agonist; cited from earlier work"}, "5-HT3 receptor": {"molecular_target": "5-HT3 receptor", "details": "antagonist; cited from earlier work"}, "5-HT2 receptor": {"molecular_target": "5-HT2 receptor", "details": "agonist; cited from earlier work"}, "[6]": {"molecular_target": "metabotropic glutamate receptor 2", "details": "cited from earlier work"}, "[7]": {"molecular_target": "metabotropic glutamate receptor 3", "details": "cited from earlier work"}, "[8]": {"system": "vesicular acetylcholine transporter", "details": "cited from earlier work"}, "HIV type 1 protease": {"molecular_target": "HIV type 1 protease", "details": "cited from earlier work"}, "[9]": {"molecular_target": "muscarinic acetylcholine receptor M1", "details": "cited from earlier work"}, "[10]": {"molecular_target": "muscarinic acetylcholine receptor M2", "details": "cited from earlier work"}, "carbonic anhydrase II": {"system": "carbonic anhydrase II", "details": "cited from earlier work"}, "[11]": {"system": "endothelial human nitric-oxide synthase", "details": "cited from earlier work"}, "[12]": {"system": "brain human nitric-oxide synthase", "details": "cited from earlier work"}, "[13]": {"system": "inducible human nitric-oxide synthase", "details": "cited from earlier work"}, "histamine H3 receptor": {"molecular_target": "histamine H3 receptor", "details": "cited from earlier work"}, "σ opioid receptor": {"molecular_target": "σ opioid receptor", "details": "cited from earlier work"}, "[14]": {"system": "human sodium/glucose cotransporter 2", "details": "cited from earlier work"}, "[15]": {"system": "human sodium/glucose cotransporter 1", "details": "cited from earlier work"}, "[16]": {"molecular_target": "human nicotinic acetylcholine receptor (nAchR) α2β4", "test": "Radioligand binding assay"}, "nAchR α4β4": {"molecular_target": "nAchR α4β4 (Rattus norvegicus, UniProt P09483+P12392)", "sequence (P09483 31-630)": "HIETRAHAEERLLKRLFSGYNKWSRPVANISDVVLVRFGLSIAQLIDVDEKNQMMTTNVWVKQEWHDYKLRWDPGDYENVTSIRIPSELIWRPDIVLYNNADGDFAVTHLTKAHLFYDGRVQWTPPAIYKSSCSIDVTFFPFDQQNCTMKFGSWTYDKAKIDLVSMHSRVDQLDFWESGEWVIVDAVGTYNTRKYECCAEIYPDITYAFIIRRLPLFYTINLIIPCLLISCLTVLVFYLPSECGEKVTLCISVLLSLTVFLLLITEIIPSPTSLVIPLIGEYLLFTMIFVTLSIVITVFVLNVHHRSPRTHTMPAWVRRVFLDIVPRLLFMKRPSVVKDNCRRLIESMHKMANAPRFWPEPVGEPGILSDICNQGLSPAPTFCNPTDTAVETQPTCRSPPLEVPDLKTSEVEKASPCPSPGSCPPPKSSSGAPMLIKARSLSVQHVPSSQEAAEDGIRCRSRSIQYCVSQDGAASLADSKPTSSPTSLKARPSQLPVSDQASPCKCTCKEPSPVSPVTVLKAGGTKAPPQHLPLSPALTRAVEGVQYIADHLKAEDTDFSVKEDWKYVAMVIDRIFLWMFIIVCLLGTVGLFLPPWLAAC", "sequence (P12392 21-495)": "as the sequence (P12392 21-495) above", "test": "Radioligand binding assay", "in_short": "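Ki from radioligand binding run by the NIMH PDSP protocols. Ligand efficiency derived from Ki as LE = −RT(lnKi)/Nheavy ≈ −1.373 log10Ki/Nheavy. R is the gas constant, T is the experimental temperature in Kelvin, and Nheavy is the heavy-atom count. LE is expressed in kcal/mol/heavy atom.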"}}, "data": [{"smiles": "CCC(=O)OC1(c2ccccc2)CCN(C)CC1C", "note": "(stereo not shown) [Alphaprodine]", "values": [{"measurement": "antagonist activity on M5", "setting": "M5 [1]", "result": "antagonist"}, {"measurement": "binding to M3", "setting": "muscarinic M3 receptor [2]", "result": "did not bind"}, {"measurement": "affinity", "setting": "muscarinic M3 receptor [2]; no significant affinity up to 10 μM", "result": "> 10", "unit": "µM"}, {"measurement": "affinity", "setting": "muscarinic receptor M4", "result": "> 10", "unit": "µM"}, {"measurement": "affinity", "setting": "muscarinic receptor M1", "result": "> 10", "unit": "µM"}, {"measurement": "affinity", "setting": "muscarinic receptor M2", "result": "> 10", "unit": "µM"}, {"measurement": "agonist activity on M3", "setting": "muscarinic M3 receptor [3]", "result": "no agonist activity"}, {"measurement": "agonist activity on M5", "setting": "M5 [4]", "result": "no agonist activity"}, {"measurement": "Ki", "setting": "[5]", "result": 0.771, "unit": "µM"}, {"measurement": "ligand efficiency (LE)", "setting": "[5]; calculated from Ki", "result": 0.442, "unit": "kcal/mol/heavy atom"}]}, {"smiles": "Clc1cccc(SC2CCNCC2)n1", "note": "[Anpirtoline]", "values": [{"measurement": "Ki", "setting": "5-HT1A receptor", "result": 0.15, "unit": "µM"}, {"measurement": "Ki", "setting": "nAchR α3β4", "result": 3.41, "unit": "µM"}, {"measurement": "ligand efficiency (LE)", "setting": "nAchR α3β4", "result": 0.536, "unit": "kcal/mol/heavy atom"}, {"measurement": "Ki", "setting": "5-HT1B receptor", "result": 0.028, "unit": "µM"}, {"measurement": "Ki", "setting": "5-HT3 receptor", "result": 0.03, "unit": "µM"}, {"measurement": "Ki", "setting": "5-HT2 receptor", "result": 1.49, "unit": "µM"}]}, {"smiles": "N[C@@]1(C(=O)O)CS[C@H]2[C@H](C(=O)O)[C@H]21", "note": "[CHEMBL8839]", "values": [{"measurement": "Ki", "setting": "[6]", "result": 0.0406, "unit": "µM"}, {"measurement": "Ki", "setting": "[7]", "result": 0.0047, "unit": "µM"}]}, {"smiles": "OC1CCCCC1N1CCC(C2CCN(C3CCCCC3O)CC2)CC1", "note": "(stereo not shown) [CHEMBL20429]", "values": [{"measurement": "affinity", "setting": "[8]", "result": 200, "unit": "nM"}]}, {"smiles": "OC1CCCCC1N1CCC(C2CCCCC2)CC1", "note": "(stereo not shown) [CHEMBL21309]", "values": [{"measurement": "affinity", "setting": "[8]", "result": 40, "unit": "nM"}]}, {"smiles": "O=C1N(Cc2ccc(O)cc2)[C@H](Cc2ccccc2)[C@H](O)[C@@H](O)[C@@H](Cc2ccccc2)N1Cc1ccc(O)cc1", "note": "[CHEMBL35860]", "values": [{"measurement": "Ki", "setting": "HIV type 1 protease", "result": 0.00012, "unit": "µM"}]}, {"smiles": "C[C@@H]1OC(=O)[C@H]2C[C@H]3CCCC[C@H]3[C@H](/C=C\\[C@H]3CCC[C@H](C)N3C)[C@@H]12", "note": "[CHEMBL58824]", "values": [{"measurement": "IC50", "setting": "[9]", "result": 0.851, "unit": "µM"}, {"measurement": "IC50", "setting": "[10]", "result": 0.851, "unit": "µM"}]}, {"smiles": "O=C1N(Cc2ccccc2)[C@@H](Cc2ccccc2)[C@H](O)[C@@H](O)[C@H](Cc2ccccc2)N1Cc1ccccc1", "note": "[CHEMBL148543]", "values": [{"measurement": "Ki", "setting": "HIV type 1 protease", "result": 0.56, "unit": "µM"}]}, {"smiles": "NS(=O)(=O)c1cc2c(s1)SCCC2=O", "note": "[CHEMBL158261]", "values": [{"measurement": "affinity", "setting": "carbonic anhydrase II", "result": 3.6, "unit": "nM"}]}, {"smiles": "NC1=NCCCSC1", "note": "[CHEMBL186856]", "values": [{"measurement": "IC50", "setting": "[11]", "result": 10.5, "unit": "µM"}, {"measurement": "IC50", "setting": "[12]", "result": 2.8, "unit": "µM"}, {"measurement": "IC50", "setting": "[13]", "result": 1.2, "unit": "µM"}]}, {"smiles": "N[C@@]1(C(=O)O)C[S+]([O-])[C@H]2[C@H](C(=O)O)[C@H]21", "note": "(stereo partly shown) [CHEMBL218710]", "values": [{"measurement": "Ki", "setting": "[6]", "result": 0.508, "unit": "µM"}, {"measurement": "Ki", "setting": "[7]", "result": 0.447, "unit": "µM"}]}, {"smiles": "C[C@@H]1CCCN1CCc1ccns1", "note": "[CHEMBL255141]", "values": [{"measurement": "Ki", "setting": "histamine H3 receptor", "result": 0.017, "unit": "µM"}]}, {"smiles": "C[C@@H]1CCCN1CCc1ccccn1", "note": "[CHEMBL270807]", "values": [{"measurement": "Ki", "setting": "histamine H3 receptor", "result": 0.2, "unit": "µM"}]}, {"smiles": "C[C@@H]1OC(=O)[C@@H]2C[C@@H]3CCCC[C@@H]3[C@@H](/C=C/[C@H]3CCC[C@H](C)N3C)[C@H]12", "note": "[CHEMBL301670]", "values": [{"measurement": "IC50", "setting": "[9]", "result": 0.427, "unit": "µM"}, {"measurement": "IC50", "setting": "[10]", "result": 0.0955, "unit": "µM"}]}, {"smiles": "NC1=NCCCS1", "note": "[CHEMBL306541]", "values": [{"measurement": "IC50", "setting": "[11]", "result": 7.1, "unit": "µM"}, {"measurement": "IC50", "setting": "[12]", "result": 3.2, "unit": "µM"}, {"measurement": "IC50", "setting": "[13]", "result": 2.9, "unit": "µM"}]}, {"smiles": "NS(=O)(=O)c1cc2c(s1)S(=O)(=O)CCC2", "note": "[CHEMBL333193]", "values": [{"measurement": "affinity", "setting": "carbonic anhydrase II", "result": 3.3, "unit": "nM"}]}, {"smiles": "CN(CCc1ccc2ccccc2c1)[C@H]1CCCC[C@H]1N1CCCC1", "note": "[CHEMBL606937]", "values": [{"measurement": "IC50", "setting": "σ opioid receptor", "result": 0.037, "unit": "µM"}]}, {"smiles": "CN(CCc1ccc2c(c1)OCO2)[C@@H]1CCCC[C@@H]1N1CCCC1", "note": "[CHEMBL606938]", "values": [{"measurement": "IC50", "setting": "σ opioid receptor", "result": 0.034, "unit": "µM"}]}, {"smiles": "N#Cc1ccc(Cc2cc([C@@H]3O[C@H](CO)[C@@H](O)[C@H](O)[C@H]3O)ccc2Cl)cc1", "note": "[CHEMBL1807550]", "values": [{"measurement": "IC50", "setting": "[14]", "result": 10, "unit": "µM"}, {"measurement": "IC50", "setting": "[15]", "result": 0.01, "unit": "µM"}]}, {"smiles": "CCOc1ccc(Cc2cc([C@@H]3O[C@H](CO)[C@@H](O)[C@H](O)[C@H]3O)ccc2Cl)cc1", "note": "[CHEMBL3125318]", "values": [{"measurement": "IC50", "setting": "[14]", "result": "[…]"}, {"measurement": "IC50", "setting": "[15]", "result": 3.1, "unit": "µM"}]}, {"smiles": "NC1CCCC1c1ccccc1", "note": "(stereo not shown) [cypenamine]", "values": [{"measurement": "Ki", "setting": "nAchR α3β4", "result": 2.69, "unit": "µM"}, {"measurement": "ligand efficiency (LE)", "setting": "nAchR α3β4", "result": 0.637, "unit": "kcal/mol/heavy atom"}, {"measurement": "Ki", "setting": "[16]", "result": 4.65, "unit": "µM"}, {"measurement": "Ki", "setting": "nAchR α4β4", "result": 4.11, "unit": "µM"}, {"measurement": "ligand efficiency (LE)", "setting": "nAchR α4β4; calculated from Ki", "result": 0.616, "unit": "kcal/mol/heavy atom"}]}]}
